TbHK1 inh – blocks Trypanosoma brucei hexokinase 1 activity; recombinant TbHK1, G6PDH-coupled NADH A340; inhibition, % at 10 µM; 0.11% of 220,000 active; AID 1430;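 active means inhibition of 50% or more in the single-dose primary screen; inactive means inhibition below 50%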
Runt-SMMHC FRET – inhibitors of human RUNX1 Runt domain binding to CBFb-SMMHC. Cerulean-Runt/Venus-CBFb-SMMHC FRET ratio 530/480, 1 h. inhibition, % at 20 µM. 0.74% of 220,000 active;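 active means mean inhibition across duplicate retests at 20 µM reaching about 50%, limit read from the data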;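 further: 0% = DMSO wells and 100% = wells with excess untagged CBFb-SMMHC; inhibitors lower the FRET ratio by blocking Runt binding to CBFb-SMMHC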
Runt-CBFb FRET – Runt domain-CBFb interaction inhibition; Q01196+Q13951; Cerulean-Runt/Venus-CBFb FRET ratio 530/480, 1 h; inhibition, % at 20 µM; 0.46% of 220,000 active;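 active means inhibition over about 50% at 20 µM in the single-dose screen, limit read from the data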;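 further: 0% = DMSO wells and 100% = excess unlabeled CBFb competitor control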
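test system = Cerulean-Runt domain fusion protein, energy donor | probe or stimulus = Venus-CBFb binding partner, 100 nM | incubation = two 1 h room-temperature incubations shielded from light | detection = fluorescence energy transfer, 422 nm excitation, 530/480 nm emission | measure = loss of energy transfer signal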
Hck-Nef inh – human Hck-Nef kinase inhibition; Recombinant Hck-YEEI plus Nef, Z-Lyte FRET kinase assay; 0.68% of 220,000 active; P08631; AID 463187; inhibition, % at 20 µM;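 active means Hck-Nef kinase inhibition above about 50%, limit read from the data; inactive means inhibition below that limit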;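 further: 0% = DMSO with Hck plus Nef and 100% = Hck alone without Nef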
Target sequence (P08631 whole entry, looked up): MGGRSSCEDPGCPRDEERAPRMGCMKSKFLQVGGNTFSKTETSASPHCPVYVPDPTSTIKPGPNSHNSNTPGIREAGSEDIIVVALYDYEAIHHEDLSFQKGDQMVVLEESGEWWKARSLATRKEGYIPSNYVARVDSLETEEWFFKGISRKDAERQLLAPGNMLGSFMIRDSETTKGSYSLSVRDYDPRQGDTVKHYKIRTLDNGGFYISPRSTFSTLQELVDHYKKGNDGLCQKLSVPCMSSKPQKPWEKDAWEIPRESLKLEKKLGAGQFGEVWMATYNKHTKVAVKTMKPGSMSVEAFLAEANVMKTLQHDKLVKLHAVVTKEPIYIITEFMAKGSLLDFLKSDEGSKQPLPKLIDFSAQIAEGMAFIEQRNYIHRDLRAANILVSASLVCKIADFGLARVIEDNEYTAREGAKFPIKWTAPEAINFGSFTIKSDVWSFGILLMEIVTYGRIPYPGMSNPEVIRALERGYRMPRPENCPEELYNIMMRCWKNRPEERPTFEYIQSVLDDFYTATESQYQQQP
14-3-3 Bad PPI – disrupts binding of bovine 14-3-3 zeta to phospho-Bad peptide. P63103. TR-FRET 14-3-3zeta/Dy647-pBad peptide displacement, 1 h. 0.71% of 220,000 active. inhibition, % at 21.7 µM;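 active means inhibition above about 70%, limit read from the data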;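 further: 0% = full 14-3-3 plus peptide FRET controls and 100% = background without 14-3-3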
RanGTP-Impb inh – inhibitors of RanGTP-importin-beta interaction, primary screen, biochemical, FRET, CFP-Ran, YFP-importin-beta, homogeneous | cell-free CFP-Ran/YFP-importin-beta FRET ratio | inhibition, % (concentration not given with the values) | 1.1% of 300,000 active;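 active means more than half of the replicate wells show a fall in the fluorescence ratio signal beyond about 16%, limit read from the data, passing the limit was not always enough; inconclusive means exactly half of the replicate wells pass the set limit; inactive means fewer than half of replicates pass the limit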;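 further: 0% = DMSO wells and 100% = Ran loaded with GDP instead of GTP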
* = called active by the depositor; ? = inconclusive; . = no result given; [ ] = another dose, or the depositor's remark. Hits are enriched below; roughly 2.2% of the tested compounds scored in any of these assays.

SMILES | TbHK1 inh | Runt-SMMHC FRET | Runt-CBFb FRET | Hck-Nef inh | 14-3-3 Bad PPI | RanGTP-Impb inh
CCC(C(=O)Nc1ccc(C(=O)N2CCCC2)cc1)c1ccccc1 (stereo not given) | -5 | 0 | -2 | 19 | -3 | -3
CCN1CCN(c2nc(NCCO)c3ccccc3n2)CC1 | . | . | . | . | . | -3
CC(NC(=O)COc1cccnc1[N+](=O)[O-])c1ccc(Cl)cc1 (stereo not given) | . | . | . | . | . | 2
CCCCC[C@H](O)/C=C/[C@@H]1[C@@H](C/C=C\CCCC(=O)O)[C@@H](O)C[C@H]1O | 7 | -2 | 0 | -6 | -3 | -3
CC(C)C1Cc2c(C#N)c(N)sc(=S)c2CO1 (stereo not given) | 19 | -46 | 3 | 4 | 9 | -10
CCOc1ccc(NC(=S)NC(=O)/C=C/c2ccco2)cc1 | . | . | . | . | . | 2
COc1ccc(-c2ccc(-c3noc(C)n3)c(OC)n2)cc1 | -12 | 3 | 0 | 0 | 9 | 0
CCCn1nc(NC(=O)c2ccco2)c2cc3ccccc3nc21 | 2 | 58 | 15 | 20 | 9 | 46*
CCn1nc(NC(=O)c2ccncc2)c2cc3ccc(C)cc3nc21 | -11 | 8 | 8 | 4 | 5 | 24*
COc1ccc(CCC(=O)NNC(=O)c2ccc(F)cc2)cc1 | . | . | . | . | . | 1
O=C(CSc1ncn[nH]1)N/N=C/c1ccc(C(F)(F)F)cc1 | . | . | . | . | . | 1
C=CCN(C(=O)c1csnn1)C(C(=O)NCc1ccc(F)cc1)c1sccc1C (stereo not given) | . | . | . | . | . | 0
O=C(COC(=O)c1cc(S(=O)(=O)NCc2ccccc2)ccc1O)c1cc2ccccc2o1 | 1 | -3 | 0 | 6 | 3 | 1
CCSc1n[nH]c2nc3c(c(=O)n12)C1(CCCC1)Cc1ccccc1-3 | -8 | 62* | 22 | 10 | 4 | 12
CCOC(=O)c1sc2c(c1C)C(c1cccs1)C1=C(CCCC1=O)N2 (stereo not given) | -4 | 111* | 99* | 17 | 6 | ?
CCOc1cccc2cc(C(N)=O)c(=N)oc12 | -16 | 2 | -2 | 14 | -6 | .
COc1ccc(C(=O)Nc2ccccc2C(=O)NC(Cc2ccc(O)cc2)C(=O)NNC(=O)c2ccc(C)cc2)cc1 (stereo not given) | -16 | -17 | -4 | 3 | 79* | 3
COc1ccc(N2CCN(C(c3cccc(OC)c3OC)c3nnnn3C3CCCC3)CC2)cc1 (stereo not given) | -9 | 2 | 3 | -22 | 77* | 5
CCOC(=O)C1CCN(Cc2ccc(OC)c(OCc3ccccc3)c2)CC1 | . | . | . | . | . | 3
COC(=O)c1c(N)n(CCCN2CCOCC2)c2nc3ccccc3nc12 | -19 | 130* | 66* | 28 | -2 | 21*
O=C(O)COc1ccc2c(c1)O/C(=C\c1ccco1)C2=O | . | . | . | . | . | 25*
Cc1nnc(NC(=O)CSc2nnc(CNC(=O)C34CC5CC(CC(C5)C3)C4)n2C2CCCCC2)s1 | -6 | 3 | -7 | 0 | 3 | ?
Cc1cc(Cl)ccc1OCCCC(=O)Nc1ccc(S(=O)(=O)Nc2ncccn2)cc1 | . | . | . | . | . | 1
CCOC(=O)c1c(NC(=O)c2ccco2)n(C2CCCCC2)c2nc3ccccc3nc12 | -17 | 32 | 19 | 15 | 2 | 79*
Cc1occc1-c1nnc(SCC(=O)Nc2ccc(F)cc2)n1C | . | . | . | . | . | -1
SMILES | TbHK1 inh | Runt-SMMHC FRET | Runt-CBFb FRET | Hck-Nef inh | 14-3-3 Bad PPI | RanGTP-Impb inh
CN1CCc2c(C#N)c(N3CCCCC3)nc(N3CCOCC3)c2C1 | -26 | . | . | 2 | . | 0
Cc1ccc(S(=O)(=O)N2CN(CC3CCCO3)c3nc4ccccc4nc32)cc1 (stereo not given) | . | . | . | . | . | 1
O=C(CCc1ccccn1)N1CCCC(N2CCN(c3cccc(C(F)(F)F)c3)CC2)C1 (stereo not given) | . | . | . | . | . | -3
CN(C)S(=O)(=O)c1cccc(NC(=O)c2cc3ccccc3o2)c1 | -11 | 2 | 0 | 7 | 75*[fluorescence artefact?] | -6
Cc1cc(C)cc(NC(=S)NN)c1 | 9 | 2 | 3 | 21 | -1 | ?
c1ccc(-c2nc(NCC3CCCO3)c3oc4ccccc4c3n2)cc1 (stereo not given) | -10 | -4 | -6 | -1 | 70* | 1
CC(=O)Nc1cccc(N/C=C(\C=O)c2nc3ccccc3o2)c1 | -25 | 66* | 26 | 7 | 36 | 1
O=S(=O)(Cc1ccccc1)N1CCN(Cc2ccc3c(c2)OCO3)CC1 | 5 | -2 | 1 | 0 | 8 | 159*
Oc1c(C=NCc2ccccc2)sc2ccccc12 | -7 | 64* | 20 | 26 | -7 | ?
COCCNC(=O)CN1C(=O)NC2(CCCc3ccccc32)C1=O (stereo not given) | . | . | . | . | . | 1
COc1ccc(NC(=O)N2CCCC2C(=O)Nc2ccc(C)cc2C)cc1 (stereo not given) | . | . | . | . | . | 1
COc1ccc(C)cc1S(=O)(=O)Nc1ccc2c(c1)N(C(C)=O)CCC2 | . | . | . | . | . | 1
O=C(/C=C/c1ccco1)NC(=S)Nc1ccccc1N1CCCC1 | -33 | 36 | 25 | 21 | -8 | -12
N#Cc1c(Cl)c(Cl)c2nnc(-c3ccc(Br)cc3)n2c1Cl | -16 | -2 | -2 | -1 | 95*[fluorescence artefact?] | 4
Cc1ccc(-c2ccc(C3C(C#N)=C(N)Oc4n[nH]c(C)c43)o2)cc1 (stereo not given) | -11 | -30 | 3 | 1 | -5 | 39*
Cc1ccccc1S(=O)(=O)c1cc(C#N)c(=O)[nH]c1N | -6 | 134* | 87* | 19 | -3 | 6
O=C(Cc1ccccc1)N/N=C/c1cc(Br)cc(Cl)c1O | 3 | 92* | 28 | 5 | -17 | 18*
CC(C)C[C@@H]1NC(=O)[C@H](C(C)C)NC(=O)c2cc([N+](=O)[O-])cc(I)c2OCC[C@@H](C(N)=O)NC1=O | -9 | 2 | -2 | -5 | -10 | .
COc1cccc(-c2cc(C(F)(F)F)n3nc(N)nc3n2)c1 | -22 | 4 | 3 | 1 | -17 | 3
CCC1(C)Cc2ccccc2/C(=C/C(=O)N2CCCCC2)N1 (stereo not given) | -12 | 4 | -2 | 0 | 77* | 3
Cc1ccc(S(=O)(=O)c2cc3c(=O)n4ccccc4nc3n(C3CCCC3)c2=N)cc1 | . | . | . | . | . | 123*
Cc1nn(C(C)C(=O)NCCc2cccs2)c(=O)c2nn(-c3ccccc3)c(C)c12 (stereo not given) | . | . | . | . | . | -1
COCCNC(=O)/C(C#N)=C/c1c(N2CCN(C)CC2)nc2ccccn2c1=O | . | . | . | . | . | 97*
COc1ccccc1C(=O)Nc1ccc(-c2nnc(SCC(=O)O)n2C)cc1 | -6 | -5 | 2 | 2 | 9 | 20*

Bioassay records deposited in PubChem by several laboratories.
